Measured values: ChEMBL document CHEMBL3352732, “Nannozinones and sorazinones, unprecedented pyrazinones from myxobacteria” (J Nat Prod, 2014)
Converted amounts (≈) assume the structure as drawn.

Columns and labels:
Trichosporon oleaginosus = experiment: Antimicrobial activity against Trichosporon oleaginosus 11815 after 24 to 48 hrs by serial dilution method; format: functional; conditions: Cutaneotrichosporon oleaginosum
Procedure, shortened: (§1)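 Yeasts and filamentous fungi tested in MYC medium (1.0% glucose, 1.0% phytone peptone, 50 mM HEPES, pH 7.0). Aliquots of 2 and 20 μL from 1 mg/mL stock, 1:1 serial dilution in 0.15 mL medium in microtiter plates. Incubated at 30 °C with shaking at 160 rpm for 24−48 h. MIC read as the lowest concentration with no visible growth.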

Candida albicans = experiment: Antimicrobial activity against Candida albicans 1665 after 24 to 48 hrs by serial dilution method; format: functional; procedure, shortened: as §1
Mucor hiemalis = experiment: Antimicrobial activity against Mucor hiemalis 2656 after 24 to 48 hrs by serial dilution method; format: functional; procedure, shortened: as §1
Saccharomyces cerevisiae = experiment: Antimicrobial activity against Saccharomyces cerevisiae 70449 after 24 to 48 hrs by serial dilution method; format: functional; procedure, shortened: as §1
Wickerhamomyces anomalus = experiment: Antimicrobial activity against Wickerhamomyces anomalus 6766 after 24 to 48 hrs by serial dilution method; format: functional; procedure, shortened: as §1
[1] = tested on: Mycolicibacterium diernhoferi; experiment: Antimicrobial activity against Mycobacterium diernhoferi 43542 after 24 to 48 hrs by serial dilution method; format: functional
Procedure, shortened: (§2)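 Compounds from 1 mg/mL stock, 2 and 20 μL aliquots, serially diluted 1:1 in 0.15 mL medium in microtiter plates. Shaken at 160 rpm, 30 °C, 24−48 h. MIC is the lowest concentration preventing visible growth.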

Staphylococcus aureus = experiment: Antimicrobial activity against Staphylococcus aureus 346 after 24 to 48 hrs by serial dilution method; format: functional; procedure, shortened: as §2
Nocardia sp. = experiment: Antimicrobial activity against Nocardia sp. 43069 after 24 to 48 hrs by serial dilution method; format: functional; procedure, shortened: as §2
Paenibacillus polymyxa = experiment: Antimicrobial activity against Paenibacillus polymyxa 36 after 24 to 48 hrs by serial dilution method; format: functional; procedure, shortened: as §2
[2] = tested on: Chromobacterium violaceum; experiment: Antimicrobial activity against Chromobacterium violaceum 30191 after 24 to 48 hrs by serial dilution method; format: functional; procedure, shortened: as §2
Escherichia coli = experiment: Antimicrobial activity against Escherichia coli 1116 after 24 to 48 hrs by serial dilution method; format: functional; procedure, shortened: as §2
[3] = Cytotoxicity against human KB3-1 cells by MTT assay; format: functional, cell-based; conditions: KB 3-1
Procedure, shortened: (§3)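 MTT assay in 96-well plates, giving IC50. Media: DMEM for KB-3-1, A431, A549 and L929; F12K for PC-3; RPMI for MCF-7; EBM-2 for HUVEC; McCoy's for SKOV-3. All media had 10% FBS, and cells were kept at 37 °C under 10% CO2. Methanol served as negative control and epothilone A as positive control.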

[4] = Cytotoxicity against human SKOV3 cells by MTT assay; format: functional, cell-based; conditions: SK-OV-3; procedure, shortened: as §3
L929 = experiment: Cytotoxicity against mouse L929 cells by MTT assay; format: functional, cell-based; procedure, shortened: as §3
[5] = Cytotoxicity against human PC3 cells by MTT assay; format: functional, cell-based; conditions: PC-3; procedure, shortened: as §3
MCF7 = experiment: Cytotoxicity against human MCF7 cells by MTT assay; format: functional, cell-based; procedure, shortened: as §3
A549 = experiment: Cytotoxicity against human A549 cells by MTT assay; format: functional, cell-based; procedure, shortened: as §3
Pseudomonas aeruginosa = experiment: Antimicrobial activity against Pseudomonas aeruginosa 50071 after 24 to 48 hrs by serial dilution method; format: functional; procedure, shortened: as §2
A-431 = experiment: Cytotoxicity against human A431 cells by MTT assay; format: functional, cell-based; procedure, shortened: as §3
HUVEC = experiment: Cytotoxicity against HUVEC cells by MTT assay; format: functional, cell-based; conditions: Homo sapiens; procedure, shortened: as §3

Molecule | MIC (Trichosporon oleaginosus) [µg/mL] | MIC (Candida albicans) [µg/mL] | MIC (Mucor hiemalis) [µg/mL] | MIC (Saccharomyces cerevisiae) [µg/mL] | MIC [1] [µg/mL] | MIC (Staphylococcus aureus) [µg/mL] | MIC (Nocardia sp.) [µg/mL] | MIC (Paenibacillus polymyxa) [µg/mL] | MIC [2] [µg/mL] | MIC (Escherichia coli) [µg/mL] | IC50 [3] [µM] | IC50 [4] [µM] | IC50 (L929) [µM] | IC50 [5] [µM] | IC50 (MCF7) [µM] | IC50 (A549) [µM] | MIC (Pseudomonas aeruginosa) [µg/mL] | IC50 (A-431) [µM] | IC50 (HUVEC) [µM] | MIC (Wickerhamomyces anomalus; Hansenula anomala) [µg/mL] | further results
NYSTATIN | 4.2 | 8.3 | 2.1 | 16.6 |  |  |  |  |  |  |  |  |  |  |  |  |  |  |  |  | MIC (Wickerhamomyces anomalus): 16.6 µg/mL
CN(C)[C@@H]1C(O)=C(C(N)=O)C(=O)[C@@]2(O)C(O)=C3C(=O)c4c(O)cccc4[C@@](C)(O)[C@H]3[C@H](O)[C@@H]12.Cl [OXYTETRACYCLINE HYDROCHLORIDE] |  |  |  |  | 0.52 | 0.52 | 0.52 | 6.7 | 1 | 0.42 |  |  |  |  |  |  |  |  |  |  | 
C/C(=C\c1csc(C)n1)[C@@H]1C[C@@H]2O[C@@H]2CCC[C@H](C)[C@H](O)[C@@H](C)C(=O)C(C)(C)[C@@H](O)CC(=O)O1 [EPOTHILONE A] |  |  |  |  |  |  |  |  |  |  | 0.0096 | 0.0013 | 0.0077 | 0.0024 | 0.0022 |  |  |  |  |  | 
O=c1cnc(CCc2ccccc2)c2n1CCC2 | 66.6 (≈ 277 µM) | 33.3 (≈ 139 µM) | 33.3 (≈ 139 µM) | 66.6 (≈ 277 µM) | 33.3 (≈ 139 µM) | 66.6 (≈ 277 µM) | 66.6 (≈ 277 µM) | 66.6 (≈ 277 µM) | 66.6 (≈ 277 µM) | 66.6 (≈ 277 µM) | > 41.5 | > 41.5 | > 41.5 | > 41.5 | > 41.5 | > 41.5 | 66.6 (≈ 277 µM) | > 41.5 | > 41.5 | > 66.6 | 
CC(=O)c1c(Cc2ccccc2)[nH]c(=O)c2cccn12 | > 66.6 | > 66.6 | > 66.6 | > 66.6 | > 66.6 | > 66.6 | 66.6 (≈ 250 µM) | > 66.6 | > 66.6 | > 66.6 | 5.3 | 2.4 | > 37.6 | 16.9 | 14.1 | 8.7 | > 66.6 | 8.45 | 15.5 | > 66.6 | 
Cc1nc(Cc2ccccc2)c(O)nc1Cc1ccccc1 | > 66.6 | > 66.6 | > 66.6 | > 66.6 | > 66.6 | > 66.6 | 67 (≈ 231 µM) | > 66.6 | > 66.6 | > 66.6 | > 34.5 | > 34.5 | > 34.5 | > 34.5 | > 34.5 | > 34.5 | > 66.6 |  |  | > 66.6 | 
COC(=O)[C@H](CCCCN(O)C(=O)/C=C/c1ccccc1)NC(=O)CC(O)(CC(=O)N[C@@H](CCCCN(O)C(=O)/C=C/c1ccccc1)C(=O)OC)C(=O)O | 66.6 (≈ 86.6 µM) | 33.3 (≈ 43.3 µM) | > 66.6 | > 66.6 | > 66.6 | > 66.6 | > 66.6 | > 66.6 | > 66.6 | > 66.6 | 0.05 | 1.95 | 1.82 | 0.19 | 0.22 | 0.12 | > 66.6 | 0.1 | 0.05 | > 66.6 | 
COC(=O)c1c[nH]c2ccccc12 | > 66.6 | > 66.6 | > 66.6 | > 66.6 | > 66.6 | > 66.6 | 33.3 (≈ 190 µM) | > 66.6 | > 66.6 | > 66.6 | > 56.8 | > 56.8 | > 56.8 | > 56.8 | > 56.8 | > 56.8 | > 66.6 |  |  | > 66.6 | 
GENTAMICIN |  |  |  |  |  |  |  |  |  |  |  |  |  |  |  |  | 42 |  |  |  | 
Cc1ccn2c(=O)c3cccn3c(=O)c12 | > 66.6 | > 66.6 | > 66.6 | > 66.6 | > 66.6 | > 66.6 | 16.6 (≈ 82.9 µM) | > 66.6 | > 66.6 | > 66.6 | > 50 | > 50 | > 50 | > 50 | > 50 | > 50 | > 66.6 |  |  | 66.6 (≈ 333 µM) | 
